# Assay outcomes from PubChem BioAssay.
# Rows were chosen to be rich in hits. Some 1.2% of all compounds tested hit in one or more screens of this group.
# Diaph inh CS: diaphorase inhibitors and chemical oxidizers, primary screen, counter-screen for diaphorase-coupled primary assays, biochemical, uHTS, resorufin fluorescence. inhibition, % at 20 µM. diaphorase resazurin-to-resorufin fluorescence, NADH, 16 min; bacterial (C. kluyveri) enzyme, not human. actives 0.69% (n = 190,000). AID 1217, 2008;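 active = primary screen inhibition at 20 µM above a set limit, cut at about 50% in these data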;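 also: plate controls were DMSO with full reaction for no effect and wells lacking NADH for full effect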
#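 System: Bacterial diaphorase enzyme (C. kluyveri) | Incubation: 16-min room-temperature incubation before reading | Benchmarks: No-NADH positive control and DMSO neutral control | Measured by: Resorufin fluorescence 544/590 nm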
# HKDC1 inh: HKDC1 hexokinase inhibitors, primary screen, biochemical, fluorescence, uHTS; Q2TB90; recombinant HKDC1, G6PDH/diaphorase resazurin coupled fluorescence; inhibition, % at 20 µM; actives 0.16% (n = 340,000);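 active = inhibition above about 35% when tested at 20 µM, limit read from the data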;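 also: plate controls were DMSO wells with enzyme for no effect and DMSO wells lacking enzyme for full effect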
#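 test system = in-house recombinant HK5 (HKDC1) enzyme | amount = HKDC1 at 5 µg/mL | control set = DMSO-enzyme wells negative, buffer-substituted wells positive | compound = one dose of 20 µM, 1% DMSO | schedule = reaction time 90 min, room temperature, protected from light | technique = resorufin fluorescence at 613 nm | reagent = glucose with 1 mM ATP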
# PfG6PD inh: PfG6PD enzyme inhibitors, primary screen, biochemical, fluorescence intensity, uHTS; AID 504690, 2011; inhibition, % at 20 µM; actives 0.78% (n = 350,000); PfGluPho enzyme, NADPH resazurin-diaphorase fluorescence; glucose-6-phosphate dehydrogenase-6-phosphogluconolactonase (Plasmodium falciparum 3D7);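 active = inhibition reaching at least a set limit at 20 µM in the primary screen, cut at about 59% in these data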;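 also: 0% = DMSO wells with substrate and 100% = DMSO wells lacking glucose-6-phosphate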
# G6PDH CS: L. mesenteroides G6PDH inhibitors, counter-screen for G6PDH-coupled screening assays, biochemical, Leuconostoc mesenteroides enzyme; inhibition, % at 5 µM; AID 1020, 2008; actives 0.12% (n = 200,000); Purified L. mesenteroides G6PDH, diaphorase/resazurin coupled fluorescence, 45 min; glucose-6-phosphate dehydrogenase [Leuconostoc mesenteroides]; in the data active = inhibition above about 50%
# Active calls of the source: *; x = not tested or not shown.
SMILES,Diaph inh CS,HKDC1 inh,PfG6PD inh,G6PDH CS
COc1ccc(N=c2ssnc2Cl)cc1,10.8,-55.2,82.9*,-0.7
Cc1cccc(-n2c(SCC(=O)N3CCCC3)nc3n[nH]c(C)c3c2=N)c1,67.7*,2.1,2.8,9.3
CCOc1cc([N+](=O)[O-])cc(/C=C2/NC(=O)N(Cc3ccccc3F)C2=O)c1O,56.4*,8.7,-9.1,7.0
Cc1cccc(C(=O)Nc2nnc(S(=O)(=O)N(C)Cc3ccco3)s2)c1,x,4.7,95.4*,x
COc1cc(NC(c2ccccc2)c2ccccc2)cc(OC)c1OC,76.7*,1.5,36.3,14.8
CSc1nc(N(CCO)CCO)c2sc3nc(-c4ccco4)c4c(c3c2n1)CCC4,53.6*,36.6*,40.3,7.2
CC1=NN(C(=S)Nc2ccccc2)C(c2ccccc2)C1 (centres undefined),14.6,-7.5,2.8,7.7
Cc1ccc(/C=C/C(=O)Nc2ccc(S(N)(=O)=O)cc2)o1,2.6,-3.1,43.5,0.8
O=c1/c(=C/c2ccc(O)c([N+](=O)[O-])c2)sc2nc3ccccc3n12,112.8*,8.5,20.0,1.3
Cc1cc(C(=O)N/N=C/c2ccc(O)c(O)c2O)c(C)n1-c1ccccc1,88.8*,17.5,47.7,-2.8
O=C(CCN1CCOCC1)N/N=C/c1cc(Br)cc(Br)c1O,62.6*,-18.0,0.5,9.2
Fc1ccc(F)c(C2=NNC(=Nc3ccccc3F)SC2)c1,18.8,-142.8,18.0,6.2
CCn1c(C)c(C(C)=O)c(N2CCN(c3ccccn3)CC2)nc1=S,62.5*,-7.5,2.9,1.6
CC(=O)N1CCN(C(=S)c2ccc(-c3ccc(Cl)cc3)o2)CC1,25.9,-6.2,62.0*,-0.2
COc1ccc(C2CC(=O)N3CN(c4ccccc4F)CSC3=C2C#N)cc1OC (centres undefined),52.8*,8.1,68.3*,10.8
S=c1[nH]nc(-c2ccncc2)n1/N=C/C=C/c1ccco1,71.0*,-9.1,23.5,8.3
CCOC(=O)N1CCN(Cc2ccc(O)c3ncccc23)CC1,72.0*,-5.7,-15.7,46.6
Cc1cc(C)c(C#N)c(SCC(=O)N(CCC#N)c2ccc3c(c2)OCCO3)n1,x,-8.4,3.0,x
Cc1c(/C=N/Nc2ccc(F)cc2)c(O)n(C)c(=O)c1C#N,55.6*,4.2,10.8,25.7
Cc1cccc(N2CSC3=C(C#N)C(c4ccc(C)o4)CC(=O)N3C2)c1 (centres undefined),63.9*,x,x,11.5
COc1ccc(-n2c(NC(=O)c3ccc(Br)o3)c(C#N)c3nc4ccccc4nc32)cc1,63.0*,x,x,13.2
CN1CC2(Cc3c1ccc1ccccc31)C(=O)OC(C)(C)OC2=O,50.7*,24.9,21.2,6.6
CCCCn1c(N)c(C(=S)NC(=O)CC(C)C)c(=O)n(C)c1=O,58.7*,-0.5,-16.3,-8.2
O=C(NC1CCCC1)c1ccc2nc(-c3ccco3)c(-c3ccco3)nc2c1,80.4*,27.6,53.1,19.3
Cc1ccc(NC(=O)c2ccc(-n3cncn3)c([N+](=O)[O-])c2)cc1,3.4,-2.6,48.6,-14.7
SMILES,Diaph inh CS,HKDC1 inh,PfG6PD inh,G6PDH CS
COc1ccc(/C=N/NC(=O)CCN2CCN(c3ccccc3)CC2)c(OC)c1OC,3.2,-10.0,-2.5,-21.3
O=C1CCC(C(=O)OCC(=O)Nc2ccc(Cl)cc2C(F)(F)F)=NN1,x,-5.4,-2.6,x
CC(=O)NC1Sc2ccccc2N=C1c1ccccc1 (centres undefined),17.4,-6.4,62.8*,2.9
COc1cccc(-c2c(C(=O)N/N=C/c3cccs3)nnn2-c2nonc2N)c1,x,11.1,59.1*,x
COc1ccc(S(=O)(=O)N(C)CC(=O)Nc2ccc(C)cc2)cc1OC,65.2*,-7.9,5.1,6.4
COCCn1c(SCC(=O)Nc2ccc3c(c2)OCCO3)nnc1-c1ccncc1,x,-2.4,-11.0,x
CCNCc1ccccc1OCc1ccccc1,-2.2,6.2,-21.3,5.2
COc1cc(C(=O)Oc2c(CN3CCOCC3)cc(Cl)c3cccnc23)cc(OC)c1OC,58.1*,2.2,11.1,37.7
CC(=O)c1ccc(S(=O)(=O)NCCC(=O)NC2CCN(Cc3ccccc3)CC2)cc1,x,-4.7,-15.3,x
C=C(C)CN=CC1(C)CCC(C)=CO1 (centres undefined),x,-3.2,-2.7,x
O=C(CC(=O)NCc1ccc(Cl)cc1)NCc1ccccc1,x,9.9,-2.7,x
COc1cc(C=c2c3ccccc3n3c2cc(-c2ccccc2)[n+]3C)cc(OC)c1OC,x,26.9,13.7,x
CC1(CC(=O)N/N=C/c2cc([N+](=O)[O-])c(O)cc2O)OCCO1,60.2*,-10.4,-23.0,-7.1
Cc1ccc(C(=O)NCC(=O)OCCCOC(=O)CNC(=O)c2ccc(C)cc2)cc1,x,-8.0,1.4,x
OC1c2cc(Cl)ccc2-c2c(Cl)cc(Cl)cc21 (centres undefined),x,-1.7,22.6,x
Cc1cc(/N=C/C=C2/N(C)c3ccccc3C2(C)C)n(CCC#N)n1,x,-3.1,18.2,x
Cc1cccc(N2CCN(C(=O)[C@H](C)N3C(=O)C4CC=CCC4C3=O)CC2)c1C (some centres undefined),x,-1.9,-2.3,x
CCCn1c(NC(=O)CN2C(=O)NC3(CCCCC3)C2=O)nc2ccccc21,x,-1.8,11.8,x
CC(=O)N1CCN(C2=NC(=O)/C(=C/c3ccc(OS(=O)(=O)c4ccccc4)cc3)S2)CC1,x,6.5,17.1,x
O=C(O)c1c2c(nc3ccccc13)/C(=C/c1ccc(O)cc1)CC2,69.3*,3.7,22.6,0.8
Nc1cc2nsnc2cc1Br,40.9,-4.3,98.7*,57.8*
O=c1[nH]c(/C=C/c2ccccc2Cl)c([N+](=O)[O-])c(=O)[nH]1,x,13.7,1.6,x
COc1cc(/C=C2\SC(=O)NC2=O)ccc1Oc1ccc([N+](=O)[O-])cc1[N+](=O)[O-],59.0*,2.5,8.5,-7.5
CCc1nc(SCc2ccc(Cl)cc2)n[nH]1,64.5*,5.0,53.4,5.3
O=C(O)c1ccc2nc(-c3ccccc3)c(-c3ccccc3)nc2c1,17.6,-2.2,7.6,1.2
O=C(CSc1nnc(COc2ccc(Cl)cc2)o1)N(c1ccccc1)C1CCS(=O)(=O)C1 (centres undefined),x,x,10.8,x
O=C(O[C@@H]1Cc2c(O)cc(O)cc2O[C@@H]1c1cc(O)c(O)c(O)c1)c1cc(O)c(O)c(O)c1,74.1*,x,x,5.4
O=S(=O)(/N=C/c1c(O)ccc2ccccc12)c1cccs1,32.2,x,x,57.3*
